Data on twelve molecules can be found in ChEMBL document CHEMBL3045743, “Synthesis and herbicidal activity of isoindoline-1,3-dione substituted benzoxazinone derivatives containing a carboxylic ester group” (J Agric Food Chem, 2009).

SMILES strings stand for the structures. Bounds are passed on as bounds.

Common to all, as to format: functional
The test system of experiment [1] is Abutilon theophrasti. Briefly: Post-emergence herbicidal activity against Abutilon theophrasti (velvetleaf) assessed as growth inhibition at 75 g.a.i./ha applied at two-leaf stage measured after 15 days. The note with it: 360 h, read-out: GI. The method in brief:
(§1)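 Pot-grown weeds sown 5 mm deep in greenhouse clay soil (pH 6.5, 1.7% organic matter, CEC 12.9 cmol/kg) at 22-25 °C. Stock diluted with water and sprayed post-emergence: dicots at 2-leaf stage, monocots at 1-leaf stage. Untreated and DMF solvent controls were included. % growth inhibition was scored visually versus untreated controls after 15 days. Triplicates averaged.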

Experiment [2] has as its system Setaria viridis. The experiment in a line: Post-emergence herbicidal activity against Setaria viridis (green foxtail) assessed as growth inhibition at 75 g.a.i./ha applied at one-leaf stage measured after 15 days. The note with it: 360 h, read-out: GI. A digest of the protocol:
as §1

Experiment [3] has as its system Chenopodium album. The experiment in a line: Post-emergence herbicidal activity against Chenopodium album assessed as growth inhibition at 75 g.a.i./ha applied at two-leaf stage measured after 15 days. Conditions: 360 h, read-out: GI. The method in brief:
as §1

The subject of experiment [4] is Abutilon theophrasti. The experiment in a line: Pre-emergence herbicidal activity against Abutilon theophrasti (velvetleaf) assessed as growth inhibition at 75 g.a.i./ha applied 24 hr after seeds were sown measured after 15 days. The note with it: read-out: GI. A digest of the protocol:
(§2)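 Weeds sown 5 mm deep in pots of greenhouse clay soil (pH 6.5, 37.5% clay, CEC 12.9 cmol/kg) and grown at 22-25 °C. Water-diluted formulation was applied pre-emergence 24 h after sowing. Untreated and DMF solvent controls were included. Growth inhibition was visually rated in % against untreated controls after 15 days, as the mean of triplicates.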

Experiment [5] has as its system Digitaria sanguinalis. Briefly: Post-emergence herbicidal activity against Digitaria sanguinalis (hairy crabgrass) assessed as growth inhibition at 75 g.a.i./ha applied at one-leaf stage measured after 15 days. The note with it: 360 h, read-out: GI. A digest of the protocol: as §1
In experiment [6] the test system is Echinochloa crus-galli. The experiment in a line: Pre-emergence herbicidal activity against Echinochloa crus-galli (barnyard grass) assessed as growth inhibition at 75 g.a.i./ha applied 24 hr after seeds were sown measured after 15 days. Conditions: read-out: GI. The method in brief: as §2
In experiment [7] the test system is Digitaria sanguinalis. The experiment in a line: Pre-emergence herbicidal activity against Digitaria sanguinalis (hairy crabgrass) assessed as growth inhibition at 75 g.a.i./ha applied 24 hr after seeds were sown measured after 15 days. Conditions: read-out: GI. A digest of the protocol:
as §2

In experiment [8] the test system is Echinochloa crus-galli. The experiment in a line: Post-emergence herbicidal activity against Echinochloa crus-galli (barnyard grass) assessed as growth inhibition at 75 g.a.i./ha applied at one-leaf stage measured after 15 days. Conditions: 360 h, read-out: GI. The method in brief:
as §1

Experiment [9] has as its system Amaranthus. The experiment in a line: Post-emergence herbicidal activity against Amaranthus ascendens assessed as growth inhibition at 75 g.a.i./ha applied at two-leaf stage measured after 15 days. Conditions: 360 h, read-out: GI. A digest of the protocol: as §1
The test system of experiment [10] is Amaranthus. The experiment in a line: Pre-emergence herbicidal activity against Amaranthus ascendens assessed as growth inhibition at 75 g.a.i./ha applied 24 hr after seeds were sown measured after 15 days. The note with it: read-out: GI. The method in brief:
as §2

Experiment [11] deals with Setaria viridis. The experiment in a line: Pre-emergence herbicidal activity against Setaria viridis (green foxtail) assessed as growth inhibition at 75 g.a.i./ha applied 24 hr after seeds were sown measured after 15 days. Conditions: read-out: GI. A digest of the protocol: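 Preliminary pre-emergence screen at a single rate of 75 g a.i./ha. Stock diluted with water and sprayed on greenhouse pots 24 h after seeds were sown 5 mm deep in clay soil (pH 6.5, 1.7% organic matter); grown at 22-25 °C. Untreated and DMF solvent controls included; triplicate. Visual % growth inhibition vs untreated after 15 days, averaged and banded (>80% top band).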

The test system of experiment [12] is Chenopodium album. Briefly: Pre-emergence herbicidal activity against Chenopodium album assessed as growth inhibition at 75 g.a.i./ha applied 24 hr after seeds were sown measured after 15 days. The note with it: read-out: GI. The method in brief:
as §2

Consider `CCOC(=O)C(C)N1C(=O)COc2cc(F)c(N3C(=O)c4ccc(C)cc4C3=O)cc21` (centres undefined), for which the inhibition of growth at 75 g/ha in the experiment on Abutilon theophrasti [1] is greater than 80%; with Setaria viridis [2], less than 50%; in the experiment with Chenopodium album [3] it was less than 50%; with Abutilon theophrasti [4], less than 50%; in the experiment on Digitaria sanguinalis [5], less than 50%; in the experiment on Echinochloa crus-galli [6] it was less than 50%. Besides, the inhibition of growth at 75 g/ha is less than 50% in the experiment with Digitaria sanguinalis [7]; less than 50% in the experiment with Echinochloa crus-galli [8]; less than 50% with Amaranthus [9]; less than 50% in the experiment with Amaranthus [10]; less than 50% with Setaria viridis [11]; 50% in the experiment with Chenopodium album [12].
As for `CCOC(=O)CN1C(=O)COc2cc(F)c(N3C(=O)c4ccccc4C3=O)cc21`, the inhibition of growth at 75 g/ha was greater than 80% with Abutilon theophrasti [1]; less than 50% with Setaria viridis [2]; greater than 80% with Chenopodium album [3]; 50% in the experiment with Abutilon theophrasti [4]; less than 50% with Digitaria sanguinalis [5]; less than 50% in the experiment on Echinochloa crus-galli [6]. Besides, the inhibition of growth at 75 g/ha is less than 50% in the experiment with Digitaria sanguinalis [7]; less than 50% in the experiment on Echinochloa crus-galli [8]; greater than 80% in the experiment with Amaranthus [9]; 50% in the experiment on Amaranthus [10]; less than 50% in the experiment with Setaria viridis [11]; 50% in the experiment with Chenopodium album [12].
In the case of `CCOC(=O)CN1C(=O)COc2cc(F)c(N3C(=O)c4cc(Cl)c(Cl)cc4C3=O)cc21`, the inhibition of growth at 75 g/ha in the experiment on Abutilon theophrasti [1] is 50%; in the experiment with Setaria viridis [2] it was less than 50%; with Chenopodium album [3] it was 50%; in the experiment with Abutilon theophrasti [4], less than 50%; with Digitaria sanguinalis [5], less than 50%; with Echinochloa crus-galli [6], less than 50%. For the same molecule, the inhibition of growth at 75 g/ha with Digitaria sanguinalis [7] is less than 50%; with Echinochloa crus-galli [8], less than 50%; with Amaranthus [9] it was 50%; in the experiment with Amaranthus [10], less than 50%; in the experiment on Setaria viridis [11] it was less than 50%; in the experiment with Chenopodium album [12], less than 50%.
For the molecule `CCOC(=O)C(c1ccccc1)N1C(=O)COc2cc(F)c(N3C(=O)C4=C(CCCC4)C3=O)cc21` (centres undefined), the inhibition of growth at 75 g/ha is greater than 80% in the experiment on Abutilon theophrasti [1]; greater than 80% in the experiment on Setaria viridis [2]; greater than 80% in the experiment on Chenopodium album [3]; 50% in the experiment on Abutilon theophrasti [4]; greater than 80% with Digitaria sanguinalis [5]; less than 50% in the experiment on Echinochloa crus-galli [6]. Moreover, the inhibition of growth at 75 g/ha with Digitaria sanguinalis [7] was 50%; in the experiment with Echinochloa crus-galli [8], 50%; with Amaranthus [9] it was greater than 80%; with Amaranthus [10], greater than 80%; with Setaria viridis [11], 50%; in the experiment on Chenopodium album [12] it was greater than 80%.
As for `CCOC(=O)C(CC)N1C(=O)COc2cc(F)c(N3C(=O)C4=C(CCCC4)C3=O)cc21` (centres undefined), the inhibition of growth at 75 g/ha is greater than 80% in the experiment with Abutilon theophrasti [1]; 50% in the experiment with Setaria viridis [2]; greater than 80% with Chenopodium album [3]; greater than 80% in the experiment with Abutilon theophrasti [4]; 50% in the experiment with Digitaria sanguinalis [5]; 50% with Echinochloa crus-galli [6]. Further, the inhibition of growth at 75 g/ha was 50% in the experiment on Digitaria sanguinalis [7]; 50% in the experiment on Echinochloa crus-galli [8]; greater than 80% in the experiment with Amaranthus [9]; 50% in the experiment with Amaranthus [10]; 50% with Setaria viridis [11]; 50% with Chenopodium album [12].
Turning to `CCOC(=O)C(C)N1C(=O)COc2cc(F)c(N3C(=O)c4cc(Cl)c(Cl)cc4C3=O)cc21` (centres undefined), the inhibition of growth at 75 g/ha is less than 50% in the experiment with Abutilon theophrasti [1]; less than 50% with Setaria viridis [2]; 50% in the experiment with Chenopodium album [3]; less than 50% with Abutilon theophrasti [4]; less than 50% in the experiment with Digitaria sanguinalis [5]; less than 50% in the experiment with Echinochloa crus-galli [6]. Further, the inhibition of growth at 75 g/ha in the experiment with Digitaria sanguinalis [7], with Echinochloa crus-galli [8], in the experiment with Amaranthus [9], in the experiment with Amaranthus [10], in the experiment on Setaria viridis [11] and in the experiment on Chenopodium album [12] was less than 50% each time.
For the molecule `COC(=O)CN1C(=O)COc2cc(F)c(N3C(=O)c4ccccc4C3=O)cc21`, the inhibition of growth at 75 g/ha in the experiment with Abutilon theophrasti [1] was greater than 80%; with Setaria viridis [2], less than 50%; with Chenopodium album [3], greater than 80%; in the experiment with Abutilon theophrasti [4], 50%; in the experiment with Digitaria sanguinalis [5] it was less than 50%; in the experiment with Echinochloa crus-galli [6], less than 50%. Moreover, the inhibition of growth at 75 g/ha with Digitaria sanguinalis [7] is less than 50%; in the experiment with Echinochloa crus-galli [8], less than 50%; in the experiment with Amaranthus [9], greater than 80%; in the experiment with Amaranthus [10], 50%; in the experiment on Setaria viridis [11], less than 50%; in the experiment on Chenopodium album [12] it was 50%.
Consider `CCC(C(=O)OC)N1C(=O)COc2cc(F)c(N3C(=O)C4=C(CCCC4)C3=O)cc21` (centres undefined), for which the inhibition of growth at 75 g/ha in the experiment on Abutilon theophrasti [1] is greater than 80%; in the experiment on Setaria viridis [2] it was 50%; in the experiment with Chenopodium album [3], greater than 80%; in the experiment with Abutilon theophrasti [4] it was less than 50%; with Digitaria sanguinalis [5] it was 50%; in the experiment with Echinochloa crus-galli [6] it was less than 50%. For the same molecule, the inhibition of growth at 75 g/ha in the experiment on Digitaria sanguinalis [7] was less than 50%; with Echinochloa crus-galli [8], less than 50%; in the experiment on Amaranthus [9], greater than 80%; in the experiment with Amaranthus [10], less than 50%; in the experiment with Setaria viridis [11], less than 50%; with Chenopodium album [12], less than 50%.
With `CCOC(=O)C(C)N1C(=O)COc2cc(F)c(N3C(=O)c4ccc([N+](=O)[O-])cc4C3=O)cc21` (centres undefined), the inhibition of growth at 75 g/ha in the experiment on Abutilon theophrasti [1], in the experiment on Setaria viridis [2], with Chenopodium album [3], with Abutilon theophrasti [4], in the experiment on Digitaria sanguinalis [5] and in the experiment on Echinochloa crus-galli [6] was less than 50% throughout. For the same molecule, the inhibition of growth at 75 g/ha with Digitaria sanguinalis [7] was less than 50%; in the experiment on Echinochloa crus-galli [8], less than 50%; with Amaranthus [9] it was less than 50%; in the experiment with Amaranthus [10], less than 50%; in the experiment on Setaria viridis [11], less than 50%; in the experiment with Chenopodium album [12], 50%.
`CCOC(=O)C(c1ccccc1)N1C(=O)C(C)Oc2cc(F)c(N3C(=O)C4=C(CCCC4)C3=O)cc21` (centres undefined): the inhibition of growth at 75 g/ha with Abutilon theophrasti [1] was greater than 80%; in the experiment on Setaria viridis [2], 50%; in the experiment with Chenopodium album [3] it was greater than 80%; with Abutilon theophrasti [4], 50%; in the experiment with Digitaria sanguinalis [5], 50%; in the experiment with Echinochloa crus-galli [6], greater than 80%. Moreover, the inhibition of growth at 75 g/ha with Digitaria sanguinalis [7] was greater than 80%; with Echinochloa crus-galli [8] it was less than 50%; with Amaranthus [9], greater than 80%; in the experiment with Amaranthus [10] it was 50%; in the experiment with Setaria viridis [11], greater than 80%; with Chenopodium album [12], 50%.
For the molecule `CCOC(=O)CN1C(=O)C(C)Oc2cc(F)c(N3C(=O)C4=C(CCCC4)C3=O)cc21` (centres undefined), the inhibition of growth at 75 g/ha in the experiment with Abutilon theophrasti [1] is greater than 80%; in the experiment on Setaria viridis [2], less than 50%; in the experiment with Chenopodium album [3], greater than 80%; in the experiment with Abutilon theophrasti [4], greater than 80%; in the experiment with Digitaria sanguinalis [5], less than 50%; in the experiment on Echinochloa crus-galli [6], less than 50%. In addition, the inhibition of growth at 75 g/ha is less than 50% in the experiment on Digitaria sanguinalis [7]; less than 50% in the experiment with Echinochloa crus-galli [8]; greater than 80% in the experiment on Amaranthus [9]; greater than 80% with Amaranthus [10]; less than 50% in the experiment on Setaria viridis [11]; greater than 80% in the experiment with Chenopodium album [12].
On to `CCOC(=O)C(C)(C)N1C(=O)C(C)Oc2cc(F)c(N3C(=O)C4=C(CCCC4)C3=O)cc21` (centres undefined), for which the inhibition of growth at 75 g/ha with Abutilon theophrasti [1] was greater than 80%; with Setaria viridis [2], 50%; in the experiment with Chenopodium album [3], greater than 80%; in the experiment with Abutilon theophrasti [4], less than 50%; in the experiment with Digitaria sanguinalis [5], 50%; in the experiment with Echinochloa crus-galli [6], less than 50%. Further, the inhibition of growth at 75 g/ha in the experiment with Digitaria sanguinalis [7] was less than 50%; in the experiment on Echinochloa crus-galli [8] it was 50%; in the experiment with Amaranthus [9], greater than 80%; with Amaranthus [10], 50%; with Setaria viridis [11] it was less than 50%; with Chenopodium album [12] it was less than 50%.
